The target of data set [1] is Activin receptor type-1B (Homo sapiens) (UniProt P36896). Kind of data set: Inhibition of ACVR1B (unknown origin) at 1 uM by FRET method. The procedure, abridged: (§1)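 SelectScreen panel of 58 kinases, each tested at a single 1 µM compound concentration. Read-out was Z′-LYTE FRET of labeled peptide phosphorylation, run by the vendor's protocols, reported as percent inhibition.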

The target of data set [2] is RAC-alpha serine/threonine-protein kinase (Homo sapiens) (UniProt P31749). Kind of data set: Inhibition of AKT1 (unknown origin) at 1 uM by FRET method. In outline: as §1
Data set [3] concerns the target BDNF/NT-3 growth factors receptor (Homo sapiens, UniProt Q16620). To be noted: 1 uM.
Data set [4] has as its target Cyclin-dependent kinase 1/cyclin B1 (Homo sapiens) (UniProt P06493+P14635). Kind of data set: Inhibition of CDK1/cyclinB (unknown origin) at 1 uM by FRET method. Format: protein-complex assay. The procedure, abridged:
as §1

Data set [5] concerns the target Receptor tyrosine-protein kinase erbB-2 (Homo sapiens) (UniProt P04626). Kind of data set: Inhibition of ErbB2 (unknown origin) at 1 uM by FRET method. The procedure, abridged: as §1
For data set [6], the target named is Mast/stem cell growth factor receptor Kit (Homo sapiens, UniProt P10721). Nature of the data set: Inhibition of Kit (unknown origin) at 1 uM by FRET method. The procedure, abridged:
as §1

In data set [7] the target is Mitogen-activated protein kinase kinase kinase 11 (Homo sapiens, UniProt Q16584). Nature of the data set: Inhibition of MLK3 (unknown origin) at 1 uM by FRET method. In outline:
(§2)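 Single-point screen at 1 uM against a panel of 58 representative kinases. Readout was labeled-peptide phosphorylation by FRET (Z′-LYTE), using the vendor's protocols.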

Data set [8] deals with Proto-oncogene tyrosine-protein kinase Src (Homo sapiens, UniProt P12931). Kind of data set: Inhibition of Src (unknown origin) by FRET method. In outline: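 Biochemical IC50 determination from a 10-point dose-response in an enzymatic Z′-LYTE assay. Labeled-peptide phosphorylation was read by FRET under the vendor's protocols.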
Chain of Proto-oncogene tyrosine-protein kinase Src (P12931 2-536 limits assumed): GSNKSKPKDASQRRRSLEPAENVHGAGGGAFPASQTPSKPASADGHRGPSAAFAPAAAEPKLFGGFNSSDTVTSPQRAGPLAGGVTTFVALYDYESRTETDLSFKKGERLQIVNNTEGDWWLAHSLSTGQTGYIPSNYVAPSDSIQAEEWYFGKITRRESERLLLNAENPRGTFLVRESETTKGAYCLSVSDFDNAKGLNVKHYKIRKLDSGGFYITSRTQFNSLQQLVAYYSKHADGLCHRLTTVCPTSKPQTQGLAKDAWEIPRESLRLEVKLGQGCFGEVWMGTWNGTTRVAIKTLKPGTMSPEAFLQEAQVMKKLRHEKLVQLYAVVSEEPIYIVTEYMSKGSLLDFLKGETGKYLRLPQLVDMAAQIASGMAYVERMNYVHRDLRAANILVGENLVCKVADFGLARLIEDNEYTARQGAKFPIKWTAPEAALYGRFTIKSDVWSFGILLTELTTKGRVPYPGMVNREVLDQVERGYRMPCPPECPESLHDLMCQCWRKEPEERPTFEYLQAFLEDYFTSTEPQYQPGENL
For data set [9], the target named is Phosphorylase b kinase gamma catalytic chain, liver/testis isoform (Homo sapiens) (UniProt P15735). Kind of data set: Inhibition of PhKgamma2 (unknown origin) at 1 uM by FRET method. The procedure, abridged: as §2
Data set [10] addresses Dual specificity mitogen-activated protein kinase kinase 1 (Homo sapiens) (UniProt Q02750). Nature of the data set: Inhibition of MEK1 (unknown origin) at 1 uM by FRET method. The procedure, abridged: as §1
In data set [11] the target is Mitogen-activated protein kinase 10 (Homo sapiens, UniProt P53779). Kind of data set: Inhibition of JNK3 (unknown origin) by FRET method. The procedure, abridged:
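JNK1, JNK2 and JNK3 IC50 values came from a 10-point dose–response enzymatic assay.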

Data set [12] addresses Epidermal growth factor receptor (Homo sapiens) (UniProt P00533). Kind of data set: Inhibition of EGFR (unknown origin) at 1 uM by FRET method. In outline:
as §1

The target in data set [13] is Glycogen synthase kinase-3 beta (Homo sapiens, UniProt P49841). Nature of the data set: Inhibition of GSK3beta (unknown origin) at 1 uM by FRET method. The procedure, abridged: as §1
Data set [14] addresses Angiopoietin-1 receptor (Homo sapiens) (UniProt Q02763). Kind of data set: Inhibition of Tie2 (unknown origin) at 1 uM by FRET method. The procedure, abridged:
as §2

Data set [15] in a line: Half life in […] rat at 0.4 or 1 mg/kg, iv and 1 or 5 mg/kg, po. Format: ADME, organism-based. As to conditions: in vivo. The procedure, abridged: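 Rat PK used iv dosing at 0.4 or 1 mg/kg in 60% PEG solution and po dosing at 1 or 5 mg/kg as an aqueous 1% methylcellulose suspension. Free clearance is CL/fu, where fu is the fraction unbound in plasma.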
Data set [16] addresses Serine/threonine-protein kinase pim-1 (Homo sapiens) (UniProt P11309). Kind of data set: Inhibition of PIM1 (unknown origin) at 1 uM by FRET method. The procedure, abridged:
as §2

Data set [17] has as its target T1, Mitogen-activated protein kinase kinase kinase 12 (Homo sapiens) (UniProt Q12852).
T1 sequence (whole entry): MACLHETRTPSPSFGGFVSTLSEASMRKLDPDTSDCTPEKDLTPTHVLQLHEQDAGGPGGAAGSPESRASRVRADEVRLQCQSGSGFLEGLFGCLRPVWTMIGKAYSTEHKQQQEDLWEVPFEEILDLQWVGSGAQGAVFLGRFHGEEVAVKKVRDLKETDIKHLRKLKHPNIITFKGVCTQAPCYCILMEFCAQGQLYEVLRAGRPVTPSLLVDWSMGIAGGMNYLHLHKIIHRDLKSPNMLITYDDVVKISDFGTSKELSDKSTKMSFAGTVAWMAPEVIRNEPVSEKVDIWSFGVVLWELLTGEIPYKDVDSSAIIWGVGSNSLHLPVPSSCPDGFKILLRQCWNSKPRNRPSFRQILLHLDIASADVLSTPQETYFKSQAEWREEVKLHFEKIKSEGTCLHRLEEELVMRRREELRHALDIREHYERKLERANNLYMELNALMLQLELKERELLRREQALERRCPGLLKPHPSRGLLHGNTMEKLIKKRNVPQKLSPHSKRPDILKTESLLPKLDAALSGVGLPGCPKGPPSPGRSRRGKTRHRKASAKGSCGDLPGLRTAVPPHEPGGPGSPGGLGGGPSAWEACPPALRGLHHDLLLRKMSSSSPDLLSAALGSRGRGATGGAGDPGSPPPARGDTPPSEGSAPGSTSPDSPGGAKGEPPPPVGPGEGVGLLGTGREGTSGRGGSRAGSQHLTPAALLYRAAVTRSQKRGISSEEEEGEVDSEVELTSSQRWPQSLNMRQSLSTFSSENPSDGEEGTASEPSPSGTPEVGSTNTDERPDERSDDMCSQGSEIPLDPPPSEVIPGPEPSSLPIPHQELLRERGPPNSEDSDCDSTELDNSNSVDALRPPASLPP
Kind of data set: Inhibition of Flag DLK (unknown origin) transfected in HEK293 cells assessed as reduction of phosphorylation of JNK at 0.1 to 10 uM incubated for 5 hrs measured by Western blot analysis. Format: cell-based. In outline: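 HEK293 cells were transfected with Flag-tagged DLK, with kinase-dead DLK K152A as comparator, 24 h before compound addition. Cells were then exposed to compound for 5 h. Phospho-MKK4, phospho-MKK7, phospho-JNK and phospho-c-Jun were probed.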

Data set [18] is described as follows: Oral bioavailability in […] rat at 1 or 5 mg/kg. To be noted: in vivo. Format: ADME, organism-based. In outline: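 Rat PK: iv dosing at 0.4 or 1 mg/kg as a 60% PEG solution, po dosing at 1 or 5 mg/kg as an aqueous suspension with 1% methylcellulose.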
For data set [19], the target named is Interleukin-1 receptor-associated kinase 4 (Homo sapiens) (UniProt Q9NWZ3). Nature of the data set: Inhibition of IRAK4 (unknown origin) at 1 uM by FRET method. The procedure, abridged: as §1
Chain of Interleukin-1 receptor-associated kinase 4 (Homo sapiens) (Q9NWZ3 whole entry): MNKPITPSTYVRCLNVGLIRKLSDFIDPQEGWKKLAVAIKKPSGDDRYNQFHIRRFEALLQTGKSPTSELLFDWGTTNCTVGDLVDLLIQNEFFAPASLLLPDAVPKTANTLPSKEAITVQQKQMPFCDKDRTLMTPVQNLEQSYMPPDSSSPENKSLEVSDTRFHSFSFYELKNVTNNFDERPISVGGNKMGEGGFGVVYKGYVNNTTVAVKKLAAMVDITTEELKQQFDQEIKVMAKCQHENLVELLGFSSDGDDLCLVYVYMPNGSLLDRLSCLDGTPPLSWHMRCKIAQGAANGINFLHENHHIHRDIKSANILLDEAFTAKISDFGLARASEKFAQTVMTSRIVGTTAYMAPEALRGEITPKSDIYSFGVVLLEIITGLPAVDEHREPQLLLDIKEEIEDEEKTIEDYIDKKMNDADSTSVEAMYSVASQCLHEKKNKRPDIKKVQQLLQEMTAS
Data set [20] has as its target Mitogen-activated protein kinase 14 (Homo sapiens) (UniProt Q16539). Nature of the data set: Inhibition of p38alpha (unknown origin) at 1 uM by FRET method. The procedure, abridged:
as §2

The target in data set [21] is Myotonin-protein kinase (Homo sapiens) (UniProt Q09013). Kind of data set: Inhibition of DMPK (unknown origin) at 1 uM by FRET method. The procedure, abridged: as §1
For data set [22], the system named is Rattus norvegicus. Nature of the data set: Dose normalized free AUC in rat at 0.4 or 1 mg/kg, iv and 1 or 5 mg/kg, po. To be noted: in vivo.

These results are taken from ChEMBL document CHEMBL3627690, “Scaffold-Hopping and Structure-Based Discovery of Potent, Selective, And Brain Penetrant N-(1H-Pyrazol-3-yl)pyridin-2-amine Inhibitors of Dual Leucine Zipper Kinase (DLK, MAP3K12)” (J Med Chem, 2015).

The structures appear in SMILES notation. pIC50: −log10 of the molar value. The source made the active and inactive calls.

Chain of Activin receptor type-1B (Homo sapiens) (P36896 whole entry): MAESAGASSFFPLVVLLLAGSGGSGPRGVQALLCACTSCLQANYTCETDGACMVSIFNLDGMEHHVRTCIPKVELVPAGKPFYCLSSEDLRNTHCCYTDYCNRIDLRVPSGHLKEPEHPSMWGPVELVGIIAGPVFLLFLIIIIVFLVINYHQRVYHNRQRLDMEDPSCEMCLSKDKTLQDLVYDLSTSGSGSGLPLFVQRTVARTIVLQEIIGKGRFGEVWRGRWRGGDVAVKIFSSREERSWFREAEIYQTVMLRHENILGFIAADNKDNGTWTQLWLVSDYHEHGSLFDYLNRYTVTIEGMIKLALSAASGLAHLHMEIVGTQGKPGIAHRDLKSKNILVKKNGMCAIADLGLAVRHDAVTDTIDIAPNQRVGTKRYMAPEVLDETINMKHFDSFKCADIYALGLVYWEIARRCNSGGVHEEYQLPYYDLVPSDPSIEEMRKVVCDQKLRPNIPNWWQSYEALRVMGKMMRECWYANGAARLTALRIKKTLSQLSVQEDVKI
Chain of Epidermal growth factor receptor (Homo sapiens) (P00533 whole entry): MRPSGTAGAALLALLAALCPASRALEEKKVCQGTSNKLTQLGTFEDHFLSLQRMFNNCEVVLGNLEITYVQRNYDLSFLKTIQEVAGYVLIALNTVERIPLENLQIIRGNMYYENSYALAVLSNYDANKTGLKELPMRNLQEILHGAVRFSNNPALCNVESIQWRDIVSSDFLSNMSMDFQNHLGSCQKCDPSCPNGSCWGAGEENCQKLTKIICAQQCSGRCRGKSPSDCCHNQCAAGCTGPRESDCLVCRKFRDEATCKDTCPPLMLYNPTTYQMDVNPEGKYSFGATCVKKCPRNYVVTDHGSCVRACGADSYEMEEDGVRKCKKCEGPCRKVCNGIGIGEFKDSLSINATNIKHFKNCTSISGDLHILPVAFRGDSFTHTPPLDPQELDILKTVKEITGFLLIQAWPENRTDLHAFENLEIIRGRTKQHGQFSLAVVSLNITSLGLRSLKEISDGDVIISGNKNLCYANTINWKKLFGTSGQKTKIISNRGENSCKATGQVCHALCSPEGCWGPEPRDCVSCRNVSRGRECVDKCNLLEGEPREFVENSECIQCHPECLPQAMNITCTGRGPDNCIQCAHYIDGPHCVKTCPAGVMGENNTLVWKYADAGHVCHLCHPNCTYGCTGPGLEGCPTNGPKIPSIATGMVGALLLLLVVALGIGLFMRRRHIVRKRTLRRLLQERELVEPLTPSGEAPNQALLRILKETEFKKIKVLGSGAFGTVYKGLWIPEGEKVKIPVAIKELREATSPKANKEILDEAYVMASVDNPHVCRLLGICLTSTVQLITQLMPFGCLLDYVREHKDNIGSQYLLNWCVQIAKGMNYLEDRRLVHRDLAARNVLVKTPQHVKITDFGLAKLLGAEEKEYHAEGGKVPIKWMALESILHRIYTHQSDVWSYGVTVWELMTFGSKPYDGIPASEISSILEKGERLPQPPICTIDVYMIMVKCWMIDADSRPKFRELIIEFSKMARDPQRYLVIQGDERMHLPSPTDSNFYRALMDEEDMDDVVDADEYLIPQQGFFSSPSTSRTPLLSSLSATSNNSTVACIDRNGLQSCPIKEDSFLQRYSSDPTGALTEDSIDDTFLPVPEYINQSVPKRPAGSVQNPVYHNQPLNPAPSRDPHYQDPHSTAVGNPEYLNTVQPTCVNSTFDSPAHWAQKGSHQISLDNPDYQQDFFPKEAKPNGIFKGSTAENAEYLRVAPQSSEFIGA
Chain of Mitogen-activated protein kinase kinase kinase 11 (Q16584 whole entry, looked up): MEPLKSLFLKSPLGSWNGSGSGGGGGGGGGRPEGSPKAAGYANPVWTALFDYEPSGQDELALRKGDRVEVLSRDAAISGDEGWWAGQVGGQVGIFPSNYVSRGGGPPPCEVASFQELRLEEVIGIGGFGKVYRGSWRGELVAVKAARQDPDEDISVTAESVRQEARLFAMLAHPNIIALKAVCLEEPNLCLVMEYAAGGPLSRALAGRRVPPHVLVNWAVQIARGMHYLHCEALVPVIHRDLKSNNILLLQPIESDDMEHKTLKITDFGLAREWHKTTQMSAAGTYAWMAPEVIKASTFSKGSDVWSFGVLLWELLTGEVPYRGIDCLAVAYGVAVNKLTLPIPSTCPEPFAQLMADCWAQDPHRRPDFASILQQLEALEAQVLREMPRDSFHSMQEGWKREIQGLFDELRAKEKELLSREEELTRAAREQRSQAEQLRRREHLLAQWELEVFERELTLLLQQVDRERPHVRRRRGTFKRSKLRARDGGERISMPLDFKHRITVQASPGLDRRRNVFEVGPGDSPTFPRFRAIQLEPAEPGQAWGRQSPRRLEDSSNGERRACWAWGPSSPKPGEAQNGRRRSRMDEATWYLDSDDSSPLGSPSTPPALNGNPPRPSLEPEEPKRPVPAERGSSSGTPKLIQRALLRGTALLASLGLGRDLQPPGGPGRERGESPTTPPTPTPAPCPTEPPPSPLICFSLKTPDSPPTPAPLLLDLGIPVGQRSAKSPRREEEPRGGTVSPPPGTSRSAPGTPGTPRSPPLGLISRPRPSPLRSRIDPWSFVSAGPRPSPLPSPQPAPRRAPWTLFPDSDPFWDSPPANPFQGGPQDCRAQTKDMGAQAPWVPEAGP
Chain of Dual specificity mitogen-activated protein kinase kinase 1 (Homo sapiens) (Q02750 whole entry): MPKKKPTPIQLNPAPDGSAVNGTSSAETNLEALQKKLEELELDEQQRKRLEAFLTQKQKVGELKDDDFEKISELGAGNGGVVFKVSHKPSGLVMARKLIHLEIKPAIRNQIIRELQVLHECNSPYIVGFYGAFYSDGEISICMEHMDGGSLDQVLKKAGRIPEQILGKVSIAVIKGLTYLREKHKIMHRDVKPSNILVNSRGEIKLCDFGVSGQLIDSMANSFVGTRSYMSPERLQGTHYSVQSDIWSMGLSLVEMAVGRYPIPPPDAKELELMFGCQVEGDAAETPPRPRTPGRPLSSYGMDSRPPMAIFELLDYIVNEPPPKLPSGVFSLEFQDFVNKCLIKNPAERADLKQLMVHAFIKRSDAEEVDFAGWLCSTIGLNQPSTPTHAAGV
Chain of Mast/stem cell growth factor receptor Kit (P10721 whole entry): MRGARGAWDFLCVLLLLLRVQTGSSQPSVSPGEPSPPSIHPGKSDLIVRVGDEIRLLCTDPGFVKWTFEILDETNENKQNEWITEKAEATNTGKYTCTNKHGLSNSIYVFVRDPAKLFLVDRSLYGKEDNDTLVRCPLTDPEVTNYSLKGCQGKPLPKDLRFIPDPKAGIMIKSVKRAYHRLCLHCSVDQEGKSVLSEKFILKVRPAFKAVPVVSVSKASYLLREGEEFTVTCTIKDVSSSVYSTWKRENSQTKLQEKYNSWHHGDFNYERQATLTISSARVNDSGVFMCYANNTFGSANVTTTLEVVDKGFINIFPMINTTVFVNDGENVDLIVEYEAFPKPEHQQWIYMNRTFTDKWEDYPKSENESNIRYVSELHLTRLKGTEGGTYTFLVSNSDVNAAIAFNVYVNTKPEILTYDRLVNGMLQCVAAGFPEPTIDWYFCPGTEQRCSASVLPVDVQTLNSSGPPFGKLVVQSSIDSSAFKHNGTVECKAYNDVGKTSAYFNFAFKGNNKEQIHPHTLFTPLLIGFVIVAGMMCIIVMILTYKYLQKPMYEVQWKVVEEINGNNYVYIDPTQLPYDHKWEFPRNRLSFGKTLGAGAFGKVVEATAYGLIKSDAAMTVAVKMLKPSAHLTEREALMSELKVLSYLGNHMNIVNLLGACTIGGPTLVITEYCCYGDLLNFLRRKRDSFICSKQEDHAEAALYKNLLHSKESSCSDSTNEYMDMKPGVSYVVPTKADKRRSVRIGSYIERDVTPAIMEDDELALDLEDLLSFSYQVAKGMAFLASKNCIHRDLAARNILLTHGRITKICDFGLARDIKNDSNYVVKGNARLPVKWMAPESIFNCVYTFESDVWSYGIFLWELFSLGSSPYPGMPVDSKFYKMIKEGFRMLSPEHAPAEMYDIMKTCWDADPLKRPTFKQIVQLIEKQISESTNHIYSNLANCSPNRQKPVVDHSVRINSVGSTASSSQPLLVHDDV

As to `N#Cc1ccnc(Nc2cc(C3CCN(C4COC4)CC3)n(C3CCCC3)n2)c1`, the inhibition (commonly the drop in the measured response relative to a control, in per cent) in [1] was 7.1%; in data set [2] it was -3.6%; in [3], 50.5%; in data set [4] it was 13.5%; in data set [5] it was 1%; in data set [6] it was 56%. For the same compound, the inhibition is 1.4% in data set [7]; -1.9% in [9]; 4% in [10]; 2.1% in [12]; 58.6% in [13]; 1.8% in data set [14]. The inhibition is 6.6% in data set [16], 19.5% in data set [19], 14.6% in data set [20] and 12% in data set [21]. The negative-log IC50 (pIC50) (commonly the negative decadic logarithm of the IC50, by convention in mol/L) in data set [8] was 6.00; in data set [11], 5.68. Besides, the half-life (in general, the time needed for the level to fall by half in the phase considered) in [15] is 1.7 h. Moreover, the inhibition result in [17] was “Active”. In addition, in data set [18], the bioavailability (in general, dose-corrected exposure relative to a reference, in per cent) came out at 58%. In data set [22], the fAUC/dose is 0.03 kg·h/L.
